From ChEMBL document CHEMBL1142155, “Human beta-defensins kill Candida albicans in an energy-dependent and salt-sensitive manner without causing membrane disruption” (2007)
The source made the active and inactive calls. No cut-off for these calls is given here.

Key:
Candida albicans [1] = test: Antimicrobial activity against Candida albicans at 11.6 uM in presence of 10 mM NaPB; type: functional
Procedure, shortened: (§1)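 YNB-grown C. albicans (CAF4-2) washed and resuspended at 10⁶ cells/ml in 10, 20, 50 or 100 mM sodium phosphate buffer pH 7.4; peptide 2.9 to 11.6 μM, 1 h at 30°C; 500-cell aliquots plated on YNB agar, 48 h room temperature; loss of viability = [1 − (treated/buffer-only colonies)] × 100; at least three independent experiments, mean ± SD.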

Candida albicans [2] = test: Antimicrobial activity against Candida albicans at 11.6 uM in presence of 20 mM NaPB; type: functional; procedure, shortened: as §1
Candida albicans [3] = test: Antimicrobial activity against Candida albicans at 11.6 uM in presence of 50 mM NaPB; type: functional; procedure, shortened: as §1
Candida albicans [4] = test: Antimicrobial activity against Candida albicans at 11.6 uM in presence of 100 mM NaPB; type: functional; procedure, shortened: as §1
Candida albicans [5] = test: Survival of Candida albicans at 11.6 uM in presence of 0.5 mM CaCl2; type: functional
Procedure, shortened: (§2)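 Cells at 10⁶/ml in 10 mM sodium phosphate pH 7.4 supplemented with 0.5, 1, 5 or 25 mM CaCl₂, MgCl₂, NaCl or KCl; hBD-2 11.6 μM for 1 h at 30°C; colonies counted on YNB agar after 48 h at room temperature; survival relative to buffer-only cells; at least three independent experiments, mean ± SD.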

Candida albicans [6] = test: Survival of Candida albicans at 11.6 uM in presence of 0.5 mM MgCl2; type: functional; procedure, shortened: as §2
Candida albicans [7] = test: Survival of Candida albicans at 11.6 uM in presence of 5 mM CaCl2; type: functional; procedure, shortened: as §2
Candida albicans [8] = test: Survival of Candida albicans at 11.6 uM in presence of 5 mM MgCl2; type: functional; procedure, shortened: as §2
Candida albicans [9] = test: Survival of Candida albicans at 11.6 uM in presence of 0.5 mM NaCl; type: functional; procedure, shortened: as §2
Candida albicans [10] = test: Survival of Candida albicans at 11.6 uM in presence of 0.5 mM KCl; type: functional; procedure, shortened: as §2
Candida albicans [11] = test: Cell death in Candida albicans CAF4-2 in presence of 1 mM NaN3 relative to control; type: functional
Nakaseomyces glabratus [12] = test: Fungicidal activity against Candida glabrata 931010 at 11.6 uM; type: functional
Procedure, shortened: (§3)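 C. albicans CAF4-2 and C. glabrata 931010 or 932474 at 10⁶/ml in 10 mM sodium phosphate pH 7.4, exposed to one peptide concentration (Hst 5 31 μM, hBD-2 11.6 μM, hBD-3 0.8 μM); 500-cell aliquots plated on YNB agar for 48 h at room temperature; loss of viability versus buffer-only control; triplicate.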

Nakaseomyces glabratus [13] = test: Fungicidal activity against Candida glabrata 932474 at 11.6 uM; type: functional; procedure, shortened: as §3
Candida albicans [14] = test: Fungicidal activity against Candida albicans CAF4-2 at 11.6 uM; type: functional; procedure, shortened: as §3
Candida albicans [15] = test: Antimicrobial activity against Candida albicans at 1.0 uM in presence of 20 mM NaPB; type: functional
Procedure, shortened: (§4)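 YNB-grown yeast washed twice and resuspended at 10⁶ cells/ml in 10, 20, 50 or 100 mM sodium phosphate buffer, pH 7.4; peptide 0.2 to 1.0 μM for 1 h at 30°C. Diluted aliquots of 500 cells plated on YNB agar, 48 h at room temperature. Loss of viability = [1 − (treated colonies/buffer-only colonies)] × 100; at least three independent experiments.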

Candida albicans [16] = test: Antimicrobial activity against Candida albicans at 1.0 uM in presence of 10 mM NaPB; type: functional; procedure, shortened: as §4
Candida albicans [17] = test: Antimicrobial activity against Candida albicans at 1.0 uM in presence of 50 mM NaPB; type: functional; procedure, shortened: as §4
Candida albicans [18] = test: Cell death in Candida albicans CAF4-2 at <= 0.6 uM in the presence of 1 mM NaN3 relative to control; type: functional
Nakaseomyces glabratus [19] = test: Fungicidal activity against Candida glabrata 931010 at 0.8 uM; type: functional
Nakaseomyces glabratus [20] = test: Fungicidal activity against Candida glabrata 932474 at 0.8 uM; type: functional
Candida albicans [21] = test: Fungicidal activity against Candida albicans CAF4-2 at 0.8 uM; type: functional
Candida albicans [22] = test: Cell death in Candida albicans CAF4-2 at >= 0.8 uM in presence of 1 mM NaN3 relative to control
Candida albicans [23] = test: Induction of ATP efflux in Candida albicans CAF4-2 at 31 uM in presence of 1 mM sodium azide; type: functional, organism-based
Procedure, shortened: (§5)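 10⁴ C. albicans cells given 31 μM Hst 5 or 1 μM hBD-3, with or without 2 h pretreatment in 1 mM NaN₃. Extracellular ATP read by luminometry at 0, 5, 15, 30, 45 and 60 min. Values come from per-experiment ATP standard curves, as pmol ATP per 10⁴ cells.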

Candida albicans [24] = test: Induction of ATP efflux in Candida albicans CAF4-2 at 31 uM; type: functional, organism-based; procedure, shortened: as §5
Candida albicans [25] = test: Induction of membrane permeabilization in Candida albicans assessed as calcein release at 32 uM after 90 min; type: functional
Procedure, shortened: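 Early-stationary yeast washed in 10 mM NaPB, loaded at 10⁷/ml with 5 μM (final) calcein-AM for 2 h at room temperature, then washed four times; 10⁶ cells given 0.8 μM hBD-3 or 32 μM Hst 5. Fluorescence (ex 485/em 530 nm) read every 5 min for 90 min. Percent release = (I_r − I_bkg)/(I_int − I_bkg) × 100, where I_int comes from boiling 10 min. Mean ± SD of three experiments.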

Nakaseomyces glabratus [26] = test: Fungicidal activity against Candida glabrata 931010 at 31 uM; type: functional
Nakaseomyces glabratus [27] = test: Fungicidal activity against Candida glabrata 932474 at 31 uM; type: functional
Candida albicans [28] = test: Fungicidal activity against Candida albicans CAF4-2 at 31 uM; type: functional
Candida albicans [29] = test: Induction of ATP efflux in Candida albicans CAF4-2 at 11.6 uM; type: functional, organism-based
Procedure, shortened: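 C. albicans CAF4-2 (10⁴ cells) mixed with peptide (Hst 5 31 μM, hBD-2 11.6 μM, hBD-3 1 μM), some cells pretreated 2 h with 1 mM NaN₃; extracellular ATP read by luminometry at 0, 5, 15, 30, 45 and 60 min; quantified against per-experiment ATP standard curves as pmol ATP per 10⁴ cells.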

Candida albicans [30] = test: Induction of membrane permeabilization in Candida albicans assessed as calcein release at 11.6 uM after 90 min; type: functional
Procedure, shortened: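 Early-stationary C. albicans loaded with 5 μM (final) calcein-AM, 2 h room temperature, washed four times; 10⁶ cells with peptide, fluorescence (ex 485/em 530 nm) read every 5 min for 90 min; 100% from boiled cells (10 min), background from untreated cells; % release = (I_r − I_bkg)/(I_int − I_bkg) × 100; three independent experiments, mean ± SD.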

CC[C@H](C)[C@H](NC(=O)CN)C(=O)NCC(=O)N[C@@H](CC(=O)O)C(=O)N1CCC[C@H]1C(=O)N[C@H](C(=O)N[C@H](C(=O)N[C@@H](CS)C(=O)N[C@@H](CC(C)C)C(=O)N[C@@H](CCCCN)C(=O)N[C@@H](CO)C(=O)NCC(=O)N[C@@H](C)C(=O)N[C@H](C(=O)N[C@@H](CS)C(=O)N[C@@H](Cc1cnc[nH]1)C(=O)N1CCC[C@H]1C(=O)N[C@H](C(=O)N[C@@H](Cc1ccccc1)C(=O)N[C@@H](CS)C(=O)N1CCC[C@H]1C(=O)N[C@@H](CCCNC(=N)N)C(=O)N[C@@H](CCCNC(=N)N)C(=O)N[C@@H](Cc1ccc(O)cc1)C(=O)N[C@@H](CCCCN)C(=O)N[C@@H](CCC(N)=O)C(=O)N[C@H](C(=O)NCC(=O)N[C@H](C(=O)N[C@@H](CS)C(=O)NCC(=O)N[C@@H](CC(C)C)C(=O)N1CCC[C@H]1C(=O)NCC(=O)N[C@H](C(=O)N[C@@H](CCCCN)C(=O)N[C@@H](CS)C(=O)N[C@@H](CS)C(=O)N[C@@H](CCCCN)C(=O)N[C@@H](CCCCN)C(=O)N1CCC[C@H]1C(=O)O)[C@@H](C)O)[C@@H](C)O)[C@@H](C)CC)C(C)C)[C@@H](C)CC)[C@@H](C)O)C(C)C
Activity (Candida albicans [1]): 95% | Activity (Candida albicans [2]): 54% | Activity (Candida albicans [3]): 29% | Activity (Candida albicans [4]): 24% | Activity (Candida albicans [5]): 69% | Activity (Candida albicans [6]): 58.4% | Activity (Candida albicans [7]): 86% | Activity (Candida albicans [8]): 97.6% | Activity (Candida albicans [9]): 24% | Activity (Candida albicans [10]): 18% | Activity (Candida albicans [11]): 15% | Activity (Nakaseomyces glabratus [12]): 20.2% | Activity (Nakaseomyces glabratus [13]): 89.6% | Activity (Candida albicans [14]): 95%

CC[C@H](C)[C@H](NC(=O)CN)C(=O)N[C@H](C(=O)N[C@@H](CC(N)=O)C(=O)N[C@H](C(=O)N[C@@H](CC(C)C)C(=O)N[C@@H](CCC(N)=O)C(=O)N[C@@H](CCCCN)C(=O)N[C@@H](Cc1ccc(O)cc1)C(=O)N[C@@H](Cc1ccc(O)cc1)C(=O)N[C@@H](CS)C(=O)N[C@@H](CCCNC(=N)N)C(=O)N[C@H](C(=O)N[C@@H](CCCNC(=N)N)C(=O)NCC(=O)NCC(=O)N[C@@H](CCCNC(=N)N)C(=O)N[C@@H](CS)C(=O)N[C@@H](C)C(=O)N[C@H](C(=O)N[C@@H](CC(C)C)C(=O)N[C@@H](CO)C(=O)N[C@@H](CS)C(=O)N[C@@H](CC(C)C)C(=O)N1CCC[C@H]1C(=O)N[C@@H](CCCCN)C(=O)N[C@@H](CCC(=O)O)C(=O)N[C@@H](CCC(=O)O)C(=O)N[C@@H](CCC(N)=O)C(=O)N[C@H](C(=O)NCC(=O)N[C@@H](CCCCN)C(=O)N[C@@H](CS)C(=O)N[C@@H](CO)C(=O)N[C@H](C(=O)N[C@@H](CCCNC(=N)N)C(=O)NCC(=O)N[C@@H](CCCNC(=N)N)C(=O)N[C@@H](CCCCN)C(=O)N[C@@H](CS)C(=O)N[C@@H](CS)C(=O)N[C@@H](CCCNC(=N)N)C(=O)N[C@@H](CCCNC(=N)N)C(=O)N[C@@H](CCCCN)C(=O)N[C@@H](CCCCN)C(=O)O)[C@@H](C)O)[C@@H](C)CC)C(C)C)C(C)C)[C@@H](C)O)[C@@H](C)CC
Activity (Candida albicans [15]): 63% | Activity (Candida albicans [16]): 98.2% | Activity (Candida albicans [17]): 18% | Activity (Candida albicans [18]): <10% | Activity (Nakaseomyces glabratus [19]): 11.5% | Activity (Nakaseomyces glabratus [20]): 53.2% | Activity (Candida albicans [21]): 98.2% | Activity (Candida albicans [22]): 36%

C[C@H](NC(=O)[C@H](Cc1cnc[nH]1)NC(=O)[C@H](CO)NC(=O)[C@@H](N)CC(=O)O)C(=O)N[C@@H](CCCCN)C(=O)N[C@@H](CCCNC(=N)N)C(=O)N[C@@H](Cc1cnc[nH]1)C(=O)N[C@@H](Cc1cnc[nH]1)C(=O)NCC(=O)N[C@@H](Cc1ccc(O)cc1)C(=O)N[C@@H](CCCCN)C(=O)N[C@@H](CCCNC(=N)N)C(=O)N[C@@H](CCCCN)C(=O)N[C@@H](Cc1ccccc1)C(=O)N[C@@H](Cc1cnc[nH]1)C(=O)N[C@@H](CCC(=O)O)C(=O)N[C@@H](CCCCN)C(=O)N[C@@H](Cc1cnc[nH]1)C(=O)N[C@@H](Cc1cnc[nH]1)C(=O)N[C@@H](CO)C(=O)N[C@@H](Cc1cnc[nH]1)C(=O)N[C@@H](CCCNC(=N)N)C(=O)NCC(=O)N[C@@H](Cc1ccc(O)cc1)C(=O)O [HISTATIN 5]
Activity (Candida albicans [23]): inactive | Activity (Candida albicans [24]): Active | Activity (Candida albicans [25]): 11% | Activity (Nakaseomyces glabratus [26]): 12.2% | Activity (Nakaseomyces glabratus [27]): 29.4% | Activity (Candida albicans [28]): 97.5%

CC[C@H](C)[C@H](NC(=O)CN)C(=O)NCC(=O)N[C@@H](CC(=O)O)C(=O)N1CCC[C@H]1C(=O)N[C@H](C(=O)N[C@H](C(=O)N[C@@H](CS)C(=O)N[C@@H](CC(C)C)C(=O)N[C@@H](CCCCN)C(=O)N[C@@H](CO)C(=O)NCC(=O)N[C@@H](C)C(=O)N[C@H](C(=O)N[C@@H](CS)C(=O)N[C@@H](Cc1cnc[nH]1)C(=O)N1CCC[C@H]1C(=O)N[C@H](C(=O)N[C@@H](Cc1ccccc1)C(=O)N[C@@H](CS)C(=O)N1CCC[C@H]1C(=O)N[C@@H](CCCNC(=N)N)C(=O)N[C@@H](CCCNC(=N)N)C(=O)N[C@@H](Cc1ccc(O)cc1)C(=O)N[C@@H](CCCCN)C(=O)N[C@@H](CCC(N)=O)C(=O)N[C@H](C(=O)NCC(=O)N[C@H](C(=O)N[C@@H](CS)C(=O)NCC(=O)N[C@@H](CC(C)C)C(=O)N1CCC[C@H]1C(=O)NCC(=O)N[C@H](C(=O)N[C@@H](CCCCN)C(=O)N[C@@H](CS)C(=O)N[C@@H](CS)C(=O)N[C@@H](CCCCN)C(=O)N[C@@H](CCCCN)C(=O)N1CCC[C@H]1C(=O)O)[C@H](C)O)[C@H](C)O)[C@@H](C)CC)C(C)C)[C@@H](C)CC)[C@H](C)O)C(C)C
Activity (Candida albicans [29]): Active | Activity (Candida albicans [30]): 10.3%
